Assays:
[1] = tested on: Astrocyte; assay: Cytotoxicity against rat astrocytes; format: functional, cell-based
Summary of the method: (§1)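 Cells were maintained in 10% FCS BME (Basal Media Eagle). Compound exposure was in 2% FCS BME for 96 h at 37 °C in humidified 5% CO2. IC50 values came from dose-response experiments over a 4-day incubation.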

[2] = tested on: C6; assay: Cytotoxicity against rat C6 glioma cell line; format: functional, cell-based; summary of the method: as §1
[3] = tested on: A549; assay: Cytotoxicity against human A549 cell line; format: functional, cell-based
[4] = tested on: LNCaP; assay: Cytotoxicity against human LNCaP cell line; format: functional, cell-based
[5] = tested on: T98G; assay: Cytotoxicity against human T98G cell line; format: functional, cell-based
[6] = tested on: MCF7; assay: Cytotoxicity against human MCF7 cell line; format: functional, cell-based
[7] = tested on: HeLa; assay: Cytotoxicity against human HeLa cell line; format: functional, cell-based
[8] = tested on: U-87 MG; assay: Cytotoxicity against human U87 cell line; format: functional, cell-based, U-87MG ATCC

Row | SMILES | IC50 [1] [µM] | IC50 [2] [µM] | other results
1 | O=c1[nH]cc(F)c(=O)[nH]1 [FLUOROURACIL] | > 100 | 6.1 | –
2 | O=C(c1ccccc1)c1ccc(CC2NCCc3cc(O)c(O)cc32)cc1 (centres undefined) | 21 | 9.4 | –
3 | CN1CCc2cc(O)c(O)cc2C1Cc1ccc(-c2ccccc2)cc1 (centres undefined) | 15 | 8 | –
4 | COc1cc2c(cc1OC)C(Cc1ccc(C(=O)c3ccccc3)cc1)NCC2 (centres undefined) | 40 | 40 | –
5 | COc1cc(C(O)C2CNCCc3cc(O)c(O)cc32)cc(OC)c1OC (centres undefined) | – | > 50 | –
6 | Nc1ccc(CC2NCCc3cc(O)c(O)cc32)cc1 (centres undefined) | – | > 50 | –
7 | N[C@@H](Cc1ccc(N(CCCl)CCCl)cc1)C(=O)O [MELPHALAN] | 34 | 12.6 | –
8 | CCC(C)N(C)C(=O)c1cc2ccccc2c(-c2ccccc2Cl)n1 (centres undefined) [PK-11195] | – | 73 | –
9 | Oc1cc2c(cc1O)C(Cc1ccc(-c3ccccc3)cc1)NCC2 (centres undefined) | 29 | 2.6 | IC50 [3]: 10.2 µM; IC50 [4]: 10.7 µM; IC50 [5]: 10.2 µM; IC50 [6]: 3.8 µM; IC50 [7]: 3 µM; IC50 [8]: 25.9 µM
10 | COc1ccc(CCN(C)CCc2ccc(-c3ccccc3)cc2)cc1OC | 39 | 12.5 | –
11 | CN1C(=O)CN=C(c2ccc(Cl)cc2)c2cc(Cl)ccc21 [RO-54864] | – | 95 | –
12 | COc1cc(C[C@@H]2NCCc3cc(O)c(O)cc32)cc(OC)c1OC [TRETOQUINOL] | – | > 50 | –
13 | COc1cc2c(cc1OC)CN(CCc1ccc(-c3ccccc3)cc1)CC2 | 15.5 | 9.3 | –
14 | Oc1ccc(CCNCCc2ccc(-c3ccccc3)cc2)cc1O | > 100 | 8.6 | –
15 | O=NN(CCCl)C(=O)NCCCl [CARMUSTINE] | 156 | 9.3 | –
16 | C=C1C(OC(=O)N(C)C)=C(c2ccc(C)cc2)Oc2cc(Cl)ccc2N1C | – | 37.5 | –
17 | COc1cc2c(cc1OC)C(Cc1ccc(-c3ccccc3)cc1)NCC2 (centres undefined) | 83.8 | 4.1 | –
